In assay [1] the target is 3-(3-hydroxydecanoyloxy)decanoate synthase (Pseudomonas aeruginosa (strain ATCC 15692 / PAO1 / 1C / PRS 101 / LMG12228)) (UniProt Q51559). Nature of the assay: Modulation of Pseudomonas aeruginosa lacZ-fused rhlA expressed in Escherichia coli DH5alpha co-expressing Ptac-rhlR assessed as C4-AHL-induced effect at 0.57 mM after 4 hrs by beta-galactosidase assay relative to control. The essentials: (§1)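 rhl reporter: E. coli DH5α carrying pECP61.5 (Ptac-rhlR, PrhlA-lacZ) was grown overnight in LB with ampicillin (100 μg/ml) only, then diluted to OD600 0.150. It was induced with 1 mM IPTG, and 2 μM C4-HSL plus compound or DMSO were added at OD600 1.0. Cultures were shaken 4 h at 37 °C. β-Galactosidase activity was read in Miller units as % of the solvent sample. Triplicates per biological replicate, at least two repeats; paired two-tailed t-test.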

The target is the same in assay [2]. Nature of the assay: Modulation of Pseudomonas aeruginosa lacZ-fused rhlA expressed in Escherichia coli DH5alpha co-expressing Ptac-rhlR assessed as C4-AHL-induced effect at 0.86 mM after 4 hrs by beta-galactosidase assay relative to control. The essentials:
(§2)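 E. coli DH5α carrying pECP61.5 (Ptac-rhlR, PrhlA-lacZ), grown overnight in LB with ampicillin 100 μg/ml and diluted to OD600 0.150. At OD600 1.0, 1 mM IPTG, 2 μM C4-HSL and compound or DMSO were added. Cultures were shaken 4 h at 37 °C, then β-galactosidase was read in Miller units. Activity is % of solvent sample, from triplicates per biological replicate, with at least two repeats.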

The target is the same in assay [3]. Nature of the assay: Modulation of Pseudomonas aeruginosa lacZ-fused rhlA expressed in Escherichia coli DH5alpha co-expressing Ptac-rhlR assessed as C4-AHL-induced effect at 0.29 mM after 4 hrs by beta-galactosidase assay relative to control. The essentials: as §1
Assay [4] concerns the target T1, Acyl-homoserine-lactone synthase (Pseudomonas aeruginosa (strain ATCC 15692 / PAO1 / 1C / PRS 101 / LMG12228)) (UniProt P33883).
T1 sequence (whole entry): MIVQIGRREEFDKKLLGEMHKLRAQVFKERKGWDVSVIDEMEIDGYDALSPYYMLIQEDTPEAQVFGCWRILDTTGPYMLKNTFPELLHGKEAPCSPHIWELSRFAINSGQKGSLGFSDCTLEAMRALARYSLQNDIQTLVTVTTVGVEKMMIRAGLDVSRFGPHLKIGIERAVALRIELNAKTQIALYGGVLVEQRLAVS
Nature of the assay: Modulation of Pseudomonas aeruginosa lacZ-fused lasI expressed in Escherichia coli DH5alpha co-expressing pBAD-lasR assessed as 3-oxo-C12-AHL-induced effect at 1.14 mM after 3 hrs by beta-galactosidase assay relative to control. In a few lines: (§3)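 E. coli DH5α carrying pSC11 (PlasI-lacZ translational fusion) and pJN105L (PBAD-lasR) was grown overnight in LB with ampicillin (100 μg/ml) and gentamicin (15 μg/ml), then diluted to OD600 0.150. Arabinose (0.2% w/v), 3-oxo-C12-AHL (2 μM) and test compound or DMSO were added. Cultures were shaken 3 h at 37 °C. β-Galactosidase activity was read in Miller units and expressed as % of the solvent sample. Triplicates per biological replicate, repeated at least twice; paired two-tailed t-test.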

For assay [5], the target named is T1, Acyl-homoserine-lactone synthase (Pseudomonas aeruginosa (strain ATCC 15692 / PAO1 / 1C / PRS 101 / LMG12228)). Kind of assay: Modulation of Pseudomonas aeruginosa lacZ-fused lasI expressed in Escherichia coli DH5alpha co-expressing pBAD-lasR assessed as 3-oxo-C12-AHL-induced effect at 0.57 mM after 3 hrs by beta-galactosidase assay relative to control. In a few lines:
as §3

Assay [6] has the same target. Kind of assay: Modulation of Pseudomonas aeruginosa lacZ-fused lasI expressed in Escherichia coli DH5alpha co-expressing pBAD-lasR assessed as 3-oxo-C12-AHL-induced effect at 0.86 mM after 3 hrs by beta-galactosidase assay relative to control. In a few lines: as §3
For assay [7] the target is unchanged. Nature of the assay: Modulation of Pseudomonas aeruginosa lacZ-fused lasI expressed in Escherichia coli DH5alpha co-expressing pBAD-lasR at 0.29 to 0.86 mM after 3 hrs by beta-galactosidase assay relative to control. The essentials: as §3
Assay [8] shares this target. Kind of assay: Modulation of Pseudomonas aeruginosa lacZ-fused lasI expressed in Escherichia coli DH5alpha co-expressing pBAD-lasR assessed as 3-oxo-C12-AHL-induced effect at 0.29 mM after 3 hrs by beta-galactosidase assay relative to control. In a few lines: as §3
Assay [9] has as its target 3-(3-hydroxydecanoyloxy)decanoate synthase (Pseudomonas aeruginosa (strain ATCC 15692 / PAO1 / 1C / PRS 101 / LMG12228)) (UniProt Q51559). Kind of assay: Modulation of Pseudomonas aeruginosa lacZ-fused rhlA expressed in Escherichia coli DH5alpha co-expressing Ptac-rhlR assessed as C4-AHL-induced effect at 1.14 mM after 4 hrs by beta-galactosidase assay relative to control. The essentials:
as §2

Assay [10] concerns the target T1, Acyl-homoserine-lactone synthase (Pseudomonas aeruginosa (strain ATCC 15692 / PAO1 / 1C / PRS 101 / LMG12228)). Kind of assay: Modulation of Pseudomonas aeruginosa lacZ-fused lasI expressed in Escherichia coli DH5alpha co-expressing pBAD-lasR assessed as 3-oxo-C12-AHL-induced effect at 0.17 mM after 3 hrs by beta-galactosidase assay relative to control. The essentials: as §3

For assay [11] the target is unchanged. Nature of the assay: Modulation of Pseudomonas aeruginosa lacZ-fused lasI expressed in Escherichia coli DH5alpha co-expressing pBAD-lasR assessed as 3-oxo-C12-AHL-induced effect at 0.52 mM after 3 hrs by beta-galactosidase assay relative to control. In a few lines: as §3
Assay [12] concerns the target 3-(3-hydroxydecanoyloxy)decanoate synthase (Pseudomonas aeruginosa (strain ATCC 15692 / PAO1 / 1C / PRS 101 / LMG12228)) (UniProt Q51559). Kind of assay: Modulation of Pseudomonas aeruginosa lacZ-fused rhlA expressed in Escherichia coli DH5alpha co-expressing Ptac-rhlR assessed as C4-AHL-induced effect at 0.35 mM after 4 hrs by beta-galactosidase assay relative to control. The essentials: as §1

Assay [13] has the same target. Kind of assay: Modulation of Pseudomonas aeruginosa lacZ-fused rhlA expressed in Escherichia coli DH5alpha co-expressing Ptac-rhlR assessed as C4-AHL-induced effect at 0.17 mM after 4 hrs by beta-galactosidase assay relative to control. In a few lines:
as §1

The target is the same in assay [14]. Kind of assay: Modulation of Pseudomonas aeruginosa lacZ-fused rhlA expressed in Escherichia coli DH5alpha co-expressing Ptac-rhlR assessed as C4-AHL-induced effect at 0.69 mM after 4 hrs by beta-galactosidase assay relative to control. In a few lines:
as §2

For assay [15], the target named is T1, Acyl-homoserine-lactone synthase (Pseudomonas aeruginosa (strain ATCC 15692 / PAO1 / 1C / PRS 101 / LMG12228)). Nature of the assay: Modulation of Pseudomonas aeruginosa lacZ-fused lasI expressed in Escherichia coli DH5alpha co-expressing pBAD-lasR assessed as 3-oxo-C12-AHL-induced effect at 0.35 mM after 3 hrs by beta-galactosidase assay relative to control. In a few lines: as §3

The target of assay [16] is 3-(3-hydroxydecanoyloxy)decanoate synthase (Pseudomonas aeruginosa (strain ATCC 15692 / PAO1 / 1C / PRS 101 / LMG12228)) (UniProt Q51559). Nature of the assay: Modulation of Pseudomonas aeruginosa lacZ-fused rhlA expressed in Escherichia coli DH5alpha co-expressing Ptac-rhlR assessed as C4-AHL-induced effect at 0.52 mM after 4 hrs by beta-galactosidase assay relative to control. In a few lines:
as §1

Assay [17] concerns the target T1, Acyl-homoserine-lactone synthase (Pseudomonas aeruginosa (strain ATCC 15692 / PAO1 / 1C / PRS 101 / LMG12228)). Nature of the assay: Modulation of Pseudomonas aeruginosa lacZ-fused lasI expressed in Escherichia coli DH5alpha co-expressing pBAD-lasR assessed as 3-oxo-C12-AHL-induced effect at 0.69 mM after 3 hrs by beta-galactosidase assay relative to control. In a few lines: as §3

The target in assay [18] is 3-(3-hydroxydecanoyloxy)decanoate synthase (Pseudomonas aeruginosa (strain ATCC 15692 / PAO1 / 1C / PRS 101 / LMG12228)) (UniProt Q51559). Nature of the assay: Modulation of Pseudomonas aeruginosa lacZ-fused rhlA expressed in Escherichia coli DH5alpha co-expressing Ptac-rhlR assessed as C4-AHL-induced effect at 0.20 mM after 4 hrs by beta-galactosidase assay relative to control. In a few lines:
as §1

For assay [19] the target is unchanged. Nature of the assay: Modulation of Pseudomonas aeruginosa lacZ-fused rhlA expressed in Escherichia coli DH5alpha co-expressing Ptac-rhlR assessed as C4-AHL-induced effect at 0.81 mM after 4 hrs by beta-galactosidase assay relative to control. In a few lines: as §2
The target is the same in assay [20]. Nature of the assay: Modulation of Pseudomonas aeruginosa lacZ-fused rhlA expressed in Escherichia coli DH5alpha co-expressing Ptac-rhlR assessed as C4-AHL-induced effect at 0.61 mM after 4 hrs by beta-galactosidase assay relative to control. The essentials: as §2
The target in assay [21] is T1, Acyl-homoserine-lactone synthase (Pseudomonas aeruginosa (strain ATCC 15692 / PAO1 / 1C / PRS 101 / LMG12228)). Nature of the assay: Modulation of Pseudomonas aeruginosa lacZ-fused lasI expressed in Escherichia coli DH5alpha co-expressing pBAD-lasR assessed as 3-oxo-C12-AHL-induced effect at 0.20 mM after 3 hrs by beta-galactosidase assay relative to control. In a few lines: as §3

For assay [22] the target is unchanged. Kind of assay: Modulation of Pseudomonas aeruginosa lacZ-fused lasI expressed in Escherichia coli DH5alpha co-expressing pBAD-lasR assessed as 3-oxo-C12-AHL-induced effect at 0.81 mM after 3 hrs by beta-galactosidase assay relative to control. The essentials: as §3
Assay [23] deals with 3-(3-hydroxydecanoyloxy)decanoate synthase (Pseudomonas aeruginosa (strain ATCC 15692 / PAO1 / 1C / PRS 101 / LMG12228)) (UniProt Q51559). Nature of the assay: Modulation of Pseudomonas aeruginosa lacZ-fused rhlA expressed in Escherichia coli DH5alpha co-expressing Ptac-rhlR assessed as C4-AHL-induced effect at 0.40 mM after 4 hrs by beta-galactosidase assay relative to control. In a few lines:
as §1

Assay [24] addresses T1, Acyl-homoserine-lactone synthase (Pseudomonas aeruginosa (strain ATCC 15692 / PAO1 / 1C / PRS 101 / LMG12228)). Nature of the assay: Modulation of Pseudomonas aeruginosa lacZ-fused lasI expressed in Escherichia coli DH5alpha co-expressing pBAD-lasR assessed as 3-oxo-C12-AHL-induced effect at 0.40 mM after 3 hrs by beta-galactosidase assay relative to control. In a few lines:
as §3

The target is the same in assay [25]. Kind of assay: Modulation of Pseudomonas aeruginosa lacZ-fused lasI expressed in Escherichia coli DH5alpha co-expressing pBAD-lasR assessed as 3-oxo-C12-AHL-induced effect at 0.61 mM after 3 hrs by beta-galactosidase assay relative to control. The essentials: as §3

The source made the active and inactive calls. The calls are words filed in the database; no cut-off is given here.

`CCCSC[C@@H]1CCC(O)N1` (mixture of isomers): the Activity was 138% in [1]; 41% in assay [2]; 121% in assay [3]; 11% in [4]; 115% in assay [5]; 31% in assay [6]. Besides, the Activity in assay [8] came out at 228%; in assay [9] it was 9%. Besides, the outcome in assay [7] was inactive.

For the compound `CCCCCCCCCSC[C@H]1NC(=O)[C@H](O)[C@@H]1O`, the Activity in assay [10] was 93%; in assay [11], 80%; in assay [12], 117%; in [13], 106%; in assay [14] it was 135%; in assay [15], 87%. The figures for the Activity in [16] and in [17] were 115% and 63%, respectively.

As to `CCCCCCSC[C@H]1NC(=O)[C@H](O)[C@@H]1O`, the Activity in assay [18] was determined as 132%; in [19], 161%; in assay [20] it was 148%; in assay [21], 96%; in [22] it was 68%; in [23] it was 129%. The Activity in [24] was determined as 78%; in assay [25] it was 79%.

The record behind these values is ChEMBL document CHEMBL1817556, “Substituted lactam and cyclic azahemiacetals modulate Pseudomonas aeruginosa quorum sensing” (Bioorg Med Chem, 2011).
